Source: ChEMBL document CHEMBL4017514, “Discovery of Novel Macrocyclic Hedgehog Pathway Inhibitors Acting by Suppressing the Gli-Mediated Transcription” (J Med Chem, 2017)
pEC50, pIC50: −log10 of the molar value. Calls of active or inactive are those of the source. The calls are words filed in the database; no cut-off is given here.

Key:
[1] = Inhibition of hedgehog signaling pathway in mouse C3H10T1/2 cells assessed as inhibition of hedgehog-induced cell differentiation after 48 hrs by luminescence assay; assay type: cell-based; conditions: C3H 10T1/2, 48 h
[2] = Inhibition of hedgehog signaling pathway in mouse Light2 cells in Shh conditioned medium by Gli-luciferase reporter gene assay; assay type: cell-based; conditions: Mus musculus
In short: (§1)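 Light II cells (NIH-3T3 stably transfected with Gli-responsive firefly luciferase and Renilla expression vector) stimulated with ShhN conditioned medium. This medium was collected from ShhN-transfected HEK293 cells kept in 0.1% FBS. Firefly luciferase normalized to Renilla. IC50 given as mean ± SD (nM) from three separate experiments.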

[3] = species on record: Mus musculus; test: Inhibition of hedgehog signaling pathway in mouse Light2 cells in Shh conditioned medium at 1 uM by Gli-luciferase reporter gene assay relative to control; assay type: cell-based
[4] = species on record: Mus musculus; test: Inhibition of hedgehog signaling pathway in mouse Ptch+/- p53-/- medulloblastoma cells assessed as reduction in GLI1 mRNA expression at 5 uM by RT-qPCR analysis
In short: (§2)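 ptch+/−;p53−/− medulloblastoma cells kept in Neurobasal A/B-27 medium with EGF and bFGF, then treated. Gli1 and ptch1 mRNA measured by RT-qPCR. Data given as mean ± SD.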

[5] = species on record: Mus musculus; test: Inhibition of hedgehog signaling pathway in mouse Ptch+/- p53-/- medulloblastoma cells assessed as reduction in ptch1 mRNA expression at 5 uM by RT-qPCR analysis; in short: as §2
[6] = Inhibition of hedgehog signaling pathway in mouse Shh Light2 cells harboring Gli2 plasmid assessed as reduction in Gli2-mediated transcriptional activity by luciferase reporter gene assay; assay type: cell-based
[7] = Inhibition of hedgehog signaling pathway in mouse Shh Light2 cells assessed as reduction in ShhN-induced GLI-mediated transcriptional activity by luciferase reporter gene assay; assay type: cell-based; in short: as §1
[8] = Inhibition of hedgehog signaling pathway in mouse Shh Light2 cells harboring Gli1 plasmid assessed as reduction in Gli1-mediated transcriptional activity by luciferase reporter gene assay; assay type: cell-based
[9] = Antitumor activity against mouse Ptch+/- p53-/- medulloblastoma cells implanted in athymic nude mouse assessed as tumor growth inhibition at 25 mg/kg, ip bid for 15 consecutive days; assay type: functional; conditions: Medulloblastoma cell, read-out: TGI
In short: (§3)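 Spontaneous ptch+/−;p53−/− intracranial medulloblastomas passaged subcutaneously in athymic nude mice, then 1 mm3 fragments implanted in the right flank. Dosing started at 100−150 mm3 tumor volume, n = 5. Drug given ip twice daily for 15 days as a suspension in 0.5% methylcellulose, 0.2% Tween-80. Caliper volume (length × width2/2) taken twice weekly. TGI calculated on the last day from growth versus vehicle.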

[10] = system: Mus musculus; test: Toxicity in athymic nude mouse implanted with mouse Ptch+/- p53-/- medulloblastoma cells assessed as body weight loss at 25 to 50 mg/kg, ip bid for 15 consecutive days; assay type: organism-based; conditions: in vivo
In short: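 Body weight of nude mice (n = 5) carrying medulloblastoma allografts was followed during 15 days of twice-daily ip dosing in 0.5% methylcellulose/0.2% Tween-80 suspension. Data given as mean ± SD.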

[11] = system: KB; test: Cytotoxicity against human KB cells; assay type: cell-based
[12] = Inhibition of hedgehog signaling pathway in mouse Light2 cells harboring wild type Smo after 36 hrs by Gli luciferase activity; assay type: cell-based
In short: (§4)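 Light II cells (NIH-3T3 stably carrying Gli-responsive firefly luciferase and Renilla vector) transfected with wild-type, D473H or W535L Smo plasmid. Exposed to compound for 36 h, then dual luciferase assay with firefly/Renilla normalization. IC50 derived and given as mean ± SD.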

[13] = Inhibition of hedgehog signaling pathway in mouse Light2 cells harboring Smo D473H mutant after 36 hrs by Gli luciferase activity; assay type: cell-based; in short: as §4
[14] = Inhibition of hedgehog signaling pathway in mouse Light2 cells harboring Smo W535L mutant after 36 hrs by Gli luciferase activity; assay type: cell-based; in short: as §4
[15] = Antitumor activity against mouse Ptch+/- p53-/- medulloblastoma cells implanted in athymic nude mouse assessed as tumor growth inhibition at 50 mg/kg, ip bid for 15 consecutive days; assay type: functional; conditions: Medulloblastoma cell, read-out: TGI; in short: as §3

C[C@H](CO)N1C[C@H](C)[C@H](CN(C)S(=O)(=O)c2ccc(Cl)cc2Cl)Oc2c(NC(=O)C3CC3)cccc2C1=O
pEC50 [1]: 7.22
pIC50 [2]: 6.42
inhibition [3]: 67%
inhibition [4]: inactive
inhibition [5]: inactive

COc1ccc(CN2C[C@@H]3CN(S(=O)(=O)c4ccc(Cl)cc4)CC[C@@H]3Oc3c(NC(=O)C4CC4)cccc3C2=O)cc1 (racemic)
pIC50 [6]: 7.60
pIC50 [7]: 7.64
pIC50 [8]: 7.52
inhibition in vivo at 25 mg/kg [9]: 57.5%
Activity [10]: Non-Toxic
pIC50 [2]: 7.64
pIC50 [11]: < 4.70
pIC50 [12]: 7.45
pIC50 [13]: 7.43
pIC50 [14]: 7.40
inhibition in vivo at 50 mg/kg [15]: 73.4%
